Data as given in ChEMBL document CHEMBL3244061, “Angiotensin II analogues. 12. Role of the aromatic ring of position 8 phenylalanine in pressor activity” (J Med Chem, 1979).
Peptide text beside a SMILES is read from it.

Species: Rattus norvegicus
Experiment: Inhibition of 70 pmol angiotensin-2-induced pressor activity in rat at 1400 pmol/min co-infused with angiotensin-2 measured after 30 mins
Type: functional
Conditions: not given
Summary of the method: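 Antagonist and angiotensin II were coinjected at a 20:1 ratio (1400 pmol/70 pmol per minute) for 30 min. The percent reduction of the angiotensin II pressor effect was recorded. Recovery to one-half of the pretreatment level was followed after the infusion stopped.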

| Compound | inhibition (INH) [%] |
| --- | --- |
| CC[C@H](C)[C@H](NC(=O)[C@H](Cc1ccc(O)cc1)NC(=O)[C@@H](NC(=O)[C@H](CCCNC(=N)N)NC(=O)CNC)C(C)C)C(=O)N[C@@H](Cc1cnc[nH]1)C(=O)N1CCC[C@H]1C(=O)N[C@@H](CC(C)C)C(=O)O (HELM PEPTIDE1{[Sar].R.V.Y.I.H.P.L}$$$$V2.0) | 67 |

Species: Rattus norvegicus
Experiment: Inhibition of angiotensin-2-induced pressor activity in rat assessed as duration of action
Type: functional, organism-based
Conditions: not given
Summary of the method: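 Antagonist was given to rats as a single 4000 pmol dose. Pressor responses to 20 pmol angiotensin II were then followed. Duration of action (T1/2) was taken as the time for the angiotensin II response to recover to one-half of its pretreatment level.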

| Compound | T1/2 [min] |
| --- | --- |
| CC[C@H](C)[C@H](NC(=O)[C@H](Cc1ccc(O)cc1)NC(=O)[C@@H](NC(=O)[C@H](CCCNC(=N)N)NC(=O)CNC)C(C)C)C(=O)N[C@@H](Cc1cnc[nH]1)C(=O)N1CCC[C@H]1C(=O)N[C@@H](CC(C)C)C(=O)O (HELM PEPTIDE1{[Sar].R.V.Y.I.H.P.L}$$$$V2.0) | 45 |

Species: Rattus norvegicus
Experiment: Induction of pressor activity in nephrectomized, pentolinium-treated rat model relative to angiotensin 2
Type: organism-based
Conditions: in vivo
Summary of the method: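 Pressor activity was measured in male rats that were nephrectomized, treated with pentolinium and anesthetized with pentobarbital. Peptides were dissolved in normal saline containing 0.1% polyvinylpyrrolidone and kept in siliconized glass. Molarities of all solutions, including the angiotensin II standard, were set from peptide content determined by amino acid analysis of hydrolysates. Activity was expressed relative to angiotensin II.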

| Activity [%] | Compound |
| --- | --- |
| 2.5 | CC[C@H](C)[C@H](NC(=O)[C@H](Cc1ccc(O)cc1)NC(=O)[C@@H](NC(=O)[C@H](CCCNC(=N)N)NC(=O)CNC)C(C)C)C(=O)N[C@@H](Cc1cnc[nH]1)C(=O)N1CCC[C@H]1C(=O)N[C@@H](CC(C)C)C(=O)O (HELM PEPTIDE1{[Sar].R.V.Y.I.H.P.L}$$$$V2.0) |
| 83 | H-DRVYIHPY-OH |
| 11.5 | CCCCC[C@H](NC(=O)[C@@H]1CCCN1C(=O)[C@H](Cc1cnc[nH]1)NC(=O)[C@@H](NC(=O)[C@H](Cc1ccc(O)cc1)NC(=O)[C@@H](NC(=O)[C@H](CCCNC(=N)N)NC(=O)[C@@H](N)CC(N)=O)C(C)C)[C@@H](C)CC)C(=O)O (HELM PEPTIDE1{N.R.V.Y.I.H.P.[CCCCC[C@H](N[*:1])C(=O)O]}$$$$V2.0) |
| 20 | CC[C@H](C)[C@H](NC(=O)[C@H](Cc1ccc(O)cc1)NC(=O)[C@@H](NC(=O)[C@H](CCCNC(=N)N)NC(=O)[C@@H](N)CC(=O)O)C(C)C)C(=O)N[C@@H](Cc1c[nH]cn1)C(=O)N1CCC[C@H]1C(=O)N[C@@H](CC1CCCCC1)C(=O)O |
| 0.1 | CC[C@H](C)[C@H](NC(=O)[C@H](Cc1ccc(O)cc1)NC(=O)[C@@H](NC(=O)[C@H](CCCNC(=N)N)NC(=O)[C@@H](N)CC(N)=O)C(C)C)C(=O)N[C@@H](Cc1cnc[nH]1)C(=O)N1CCC[C@H]1C(=O)NC1(C(=O)O)Cc2ccccc2C1 (HELM PEPTIDE1{N.R.V.Y.I.H.P.[O=C(O)C1(N[*:1])Cc2ccccc2C1]}$$$$V2.0) |
| 100 | CC[C@H](C)[C@H](NC(=O)[C@H](Cc1ccc(O)cc1)NC(=O)[C@@H](NC(=O)[C@H](CCCNC(=N)N)NC(=O)[C@@H](N)CC(=O)O)C(C)C)C(=O)N[C@@H](Cc1c[nH]cn1)C(=O)N1CCC[C@H]1C(=O)N[C@@H](Cc1ccc(F)cc1)C(=O)O |

Further lines, the compound ahead of its results:

| Compound | Activity [%] |
| --- | --- |
| H-DRVYIHPV-OH | 0.5 |
| CC[C@H](C)[C@H](NC(=O)[C@H](Cc1ccc(O)cc1)NC(=O)[C@@H](NC(=O)[C@H](CCCNC(=N)N)NC(=O)[C@@H](N)CC(N)=O)C(C)C)C(=O)N[C@@H](Cc1cnc[nH]1)C(=O)N1CCC[C@H]1C(=O)N[C@@H](Cc1ccc([N+](=O)[O-])cc1)C(=O)O (HELM PEPTIDE1{N.R.V.Y.I.H.P.[O=C(O)[C@H](Cc1ccc([N+](=O)[O-])cc1)N[*:1]]}$$$$V2.0) | 15 |
| CC[C@H](C)[C@H](NC(=O)[C@H](Cc1ccc(O)cc1)NC(=O)[C@@H](NC(=O)[C@H](CCCNC(=N)N)NC(=O)[C@@H](N)CC(=O)O)C(C)C)C(=O)N[C@@H](Cc1c[nH]cn1)C(=O)N1CCC[C@H]1C(=O)N[C@@H](Cc1ccc(OC)cc1)C(=O)O | 33 |
| CC[C@H](C)[C@H](NC(=O)[C@H](Cc1ccc(O)cc1)NC(=O)[C@@H](NC(=O)[C@@H](C)N)C(C)C)C(=O)N[C@@H](Cc1cnc[nH]1)C(=O)N1CCC[C@H]1C(=O)N[C@@H](CC(C)C)C(=O)O | 1.4 |
| CC[C@H](C)[C@H](NC(=O)[C@H](Cc1ccc(O)c(Cc2ccccc2)c1)NC(=O)[C@@H](NC(=O)[C@H](CCCNC(=N)N)NC(=O)[C@@H](N)CC(N)=O)C(C)C)C(=O)N[C@@H](Cc1cnc[nH]1)C(=O)N1CCC[C@H]1C(=O)N[C@@H](Cc1ccc([N+](=O)[O-])cc1)C(=O)O (HELM PEPTIDE1{N.R.V.[O=C([C@H](Cc1ccc(O)c(Cc2ccccc2)c1)N[*:1])[*:2]].I.H.P.[O=C(O)[C@H](Cc1ccc([N+](=O)[O-])cc1)N[*:1]]}$$$$V2.0) | 0.16 |
| CCCC[C@H](NC(=O)[C@@H]1CCCN1C(=O)[C@H](Cc1cnc[nH]1)NC(=O)[C@@H](NC(=O)[C@H](Cc1ccc(O)cc1)NC(=O)[C@@H](NC(=O)[C@H](CCCNC(=N)N)NC(=O)[C@@H](N)CC(N)=O)C(C)C)[C@@H](C)CC)C(=O)O (HELM PEPTIDE1{N.R.V.Y.I.H.P.[Nle]}$$$$V2.0) | 7.3 |
| CC[C@H](C)[C@H](NC(=O)[C@H](Cc1ccc(O)cc1)NC(=O)[C@@H](NC(=O)[C@H](CCCNC(=N)N)NC(=O)[C@@H](N)CC(N)=O)C(C)C)C(=O)N[C@@H](Cc1cnc[nH]1)C(=O)N1CCC[C@H]1C(=O)N[C@@H](Cc1ccc(N)cc1)C(=O)O (HELM PEPTIDE1{N.R.V.Y.I.H.P.[Nc1ccc(C[C@H](N[*:1])C(=O)O)cc1]}$$$$V2.0) | 52.5 |
| H-NRVYIHPL-OH | 1.2 |
| CC[C@H](C)[C@H](NC(=O)[C@H](Cc1ccc(O)cc1)NC(=O)[C@@H](NC(=O)[C@H](CCCN=C(N)N)NC(=O)[C@@H](N)CC(=O)O)C(C)C)C(=O)N[C@@H](Cc1c[nH]cn1)C(=O)N1CCC[C@H]1C(=O)N[C@@H](Cc1ccc(Br)cc1)C(=O)O | 50 |
| H-NRVYVHPF-OH [ANGIOTENSIN AMIDE] | 100 |
| CCCC[C@H](NC(=O)[C@@H]1CCCN1C(=O)[C@H](Cc1c[nH]cn1)NC(=O)[C@@H](NC(=O)[C@H](Cc1ccc(O)cc1)NC(=O)[C@@H](NC(=O)[C@H](CCCNC(=N)N)NC(=O)[C@@H](N)CC(=O)O)C(C)C)[C@@H](C)CC)C(=O)O | 7.3 |

Species: Rattus norvegicus
Experiment: Inhibition of 3 to 12 pmol angiotensin-2-induced pressor activity in rat at 400 pmol measured after 30 mins
Type: functional
Conditions: not given
Summary of the method: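 A single 400 pmol injection of antagonist was given. Pressor responses to single angiotensin II doses of 3, 6 and 12 pmol were then tracked. Duration (T1/2) was taken as the time for the responses to return to one-half of the pretreatment level.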

| Compound | inhibition (INH) [%] |
| --- | --- |
| CC[C@H](C)[C@H](NC(=O)[C@H](Cc1ccc(O)cc1)NC(=O)[C@@H](NC(=O)[C@H](CCCNC(=N)N)NC(=O)CNC)C(C)C)C(=O)N[C@@H](Cc1cnc[nH]1)C(=O)N1CCC[C@H]1C(=O)N[C@@H](CC(C)C)C(=O)O (HELM PEPTIDE1{[Sar].R.V.Y.I.H.P.L}$$$$V2.0) | 50 |
